High-throughput results as filed in PubChem BioAssay.
DDE Tn6 FP inh = inhibitors of Tn6 peptide binding to human fibrin DD(E); P02675; inhibition, % at 8.3 µM; 370,000 tested, 0.21% active; Fibrin DD(E) TRITC-Tn6 fluorescence polarization displacement;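 active = inhibition above a per-campaign cutoff: mean of compounds within control limits plus 3 SD, cut at about 15% in these data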
ARFGAP1 inhibitor = inhibits rat ARF GTPase activating protein 1; inhibition, % at 16.5 µM; Arfgap1-stimulated ARF1 GTP hydrolysis, GDP FP detection; Q62848; AID 651572; 360,000 tested, 0.26% active;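 active = inhibition above a per-plate limit, mean inhibition of low control wells plus 3 SD, cut at about 25% in these data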
Target sequence (Q62848 1-136 limits assumed): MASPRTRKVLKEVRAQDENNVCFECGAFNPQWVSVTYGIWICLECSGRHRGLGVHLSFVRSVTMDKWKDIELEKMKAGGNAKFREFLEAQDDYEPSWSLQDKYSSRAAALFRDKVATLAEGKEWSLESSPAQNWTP
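Repeats: one replicate per compound; assay system: rat Arfgap1 catalytic domain, aa 1-136; times: enzyme reaction 120 min at 25 °C after 20 min preincubation; detection: FP of antibody-bound GDP Alexa 633 tracer, ex 620/em 688 nm; benchmarks: high control wells lacking Arfgap1, low control full reaction with DMSO; reagent: human ARF1(Δ1-17)-GTP substrate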
ASAP1 GAP inh = ASAP1 ArfGAP inhibition | 360,000 tested, 0.19% active | inhibition, % at 16.5 µM | AID 624377 | ASAP1-stimulated ARF1 GTP hydrolysis, GDP FP detection; in the data active = inhibition above about 25%
DDE Tn7 FP inh = disrupts Tn7 cyclic peptide binding to fibrin D-Dimer-E complex. inhibition, % at 8.3 µM. 370,000 tested, 0.13% active. FP displacement of FITC-Tn7 peptide from fibrin DD(E); 0% = median of compound wells per plate. P02675. AID 720508;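 active = inhibition above the mean of compounds falling within the control limits plus 3 SD of them, cut at about 14% in these data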
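Assay system: Human clot-derived fibrin DD(E) complex | Buffer or medium: Tris/NaCl/CaCl2 buffer, pH 7.8 | Repeats: One replicate per compound | Benchmarks: Aha-Tn7 high control | Measure: % inhibition scaled between sample-field median and high-control FP | Schedule: 10 min plus 3 h, room temperature | Signal: Fluorescence polarization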
ASAP1 GAP conf = confirmation of human ASAP1 inhibitors. ASAP1-stimulated Arf1 GTPase, GDP fluorescence polarization. shares compounds with ASAP1 GAP inh. AID 624431. 620 tested, 37% active. inhibition, % at 16.5 µM;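 active = mean inhibition over triplicates exceeds the hit threshold derived for the earlier primary screening run, cut at about 25% in these data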
ARFGAP1 inh conf = confirmation of rat ARFGAP1 inhibitors; shares compounds with ARFGAP1 inhibitor; ARFGAP1-stimulated ARF1 GTP hydrolysis, GDP tracer FP; inhibition, % at 16.5 µM; 890 tested, 30% active; AID 651608;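 active = average inhibition over triplicates above the hit cutoff set in the earlier primary screen, cut at about 25% in these data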
Target sequence (Q62848 whole entry, looked up): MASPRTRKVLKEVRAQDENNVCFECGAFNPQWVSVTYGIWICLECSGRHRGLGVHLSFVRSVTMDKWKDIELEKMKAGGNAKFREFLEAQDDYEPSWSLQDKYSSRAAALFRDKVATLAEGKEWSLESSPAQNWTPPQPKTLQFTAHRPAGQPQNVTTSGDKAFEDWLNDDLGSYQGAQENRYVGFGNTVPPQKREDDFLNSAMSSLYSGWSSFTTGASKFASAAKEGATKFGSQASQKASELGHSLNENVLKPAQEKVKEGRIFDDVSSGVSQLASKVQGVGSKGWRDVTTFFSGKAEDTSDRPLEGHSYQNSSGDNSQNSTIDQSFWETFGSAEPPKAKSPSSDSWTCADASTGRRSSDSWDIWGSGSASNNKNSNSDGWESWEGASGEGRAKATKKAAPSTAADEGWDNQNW
DDE Tn6 FP ctr = DD(E)-Tn6 binding inhibition, counter-screen; shares compounds with DDE Tn6 FP inh; Fibrin DD(E), TRITC-Tn6 fluorescence polarization displacement; 0% = median of compound wells, not DMSO; inhibition, % at 8.3 µM; 680 tested, 2% active; AID 720621;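 active = inhibition above the mean of test compounds lying between the control limits plus 3 SD of those, cut at about 14% in these data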
DDE Tn6 confirm = DD(E)-Tn6 binding inhibition, FP confirmation; shares compounds with DDE Tn6 FP inh; FP displacement of TRITC-Tn6 peptide from DD(E); 0% = per-plate median of test wells; inhibition, % at 8.3 µM; 680 tested, 10% active; AID 720631;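 active = inhibition above the mean of compounds lying within the control limits plus 3 SD, cut at about 16% in these data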
Numbers stand for hits; i = inactive; nt = no result shown. Hits are enriched below; roughly 0.74% of the tested compounds scored in any of these assays.

SMILES	DDE Tn6 FP inh	ARFGAP1 inhibitor	ASAP1 GAP inh	DDE Tn7 FP inh	ARFGAP1 inh conf	others
Cc1ccc(-c2nn(-c3ccccc3)cc2/C=C/C(=O)Nc2nccs2)cc1	i	52	34	i	68	ASAP1 GAP conf=i
COc1cccc(CN[C@@H]2CC[C@@]34CCCN3C(=O)CCC[C@H]4C2)c1	i	nt	nt	i	nt
COC(=O)C[C@@H]1CC[C@H]2[C@@H](COc3ccc(NC(=O)c4ccc(Cl)cc4)cc3C(=O)N2C)O1	i	nt	nt	i	nt
COc1ccccc1C=NNC(=O)NN=Cc1ccccc1OC	i	57	30	i	67	ASAP1 GAP conf=53
O=C(Nc1ccccc1N1CCCC1)c1ccc(Cl)cc1Cl	16	30	i	i	i	DDE Tn6 FP ctr=i;DDE Tn6 confirm=i
CC(=O)CC[C@@H]1CC[C@]2(CCCN(S(=O)(=O)C3CCCCC3)C2)O1	i	nt	nt	i	nt
CC(NC(=O)OCc1ccccc1)c1ccccc1 (stereo unspecified)	i	i	i	i	nt
COc1cccc(/C=N/NC(=O)N/N=C/c2cccc(OC)c2O)c1O	i	64	31	i	95	ASAP1 GAP conf=81
CCc1ccc(-c2cc(C)no2)cc1S(=O)(=O)Nc1ccccn1	i	i	i	i	nt
O=C(OC12CCCN(C1)/C(=C/c1ccc(Cl)cc1)C2)c1ccc(Cl)cc1 (stereo unspecified)	i	nt	nt	i	nt
COc1ccc(-n2c(N)c(C(=O)NCC3CCCO3)c3nc4ccccc4nc32)c(OC)c1 (stereo unspecified)	i	28	31	i	i	ASAP1 GAP conf=i
CCOC(=O)Cn1cc(CN2CCS(=O)(=O)N(Cc3ccc(F)cc3)C(C(=O)OC)C2)nn1 (stereo unspecified)	i	nt	nt	i	nt
Cc1ccc(C(C)C)c(OCc2ccc(C(=O)N/N=C/c3ccc(O)cc3O)cc2)c1	i	30	i	i	32
CCOc1ccc(C(=O)Nc2cc(-c3nc4ccccc4[nH]3)ccc2Cl)cc1[N+](=O)[O-]	25	109	69	i	151	ASAP1 GAP conf=123;DDE Tn6 FP ctr=i;DDE Tn6 confirm=i
CCN1C(=O)CC(N2CCOCC2)C1=O (stereo unspecified)	i	i	i	i	nt
COC(=O)c1ccc(COc2ccc(/C=C(\C#N)c3nc4ccccc4[nH]3)cc2OC)o1	i	61	35	i	108	ASAP1 GAP conf=78
O=C(N/N=C/c1sc(=O)[nH]c1-[n+]1ccccc1)c1ccccc1[O-]	i	i	i	i	nt
COc1cc2c3c(c1OC)C1(C=CC(=NO)C=C1)CC3N(C(C)=O)CC2 (stereo unspecified)	i	i	i	i	nt
O=C(COC(=O)c1ccc(F)cc1F)Nc1ccc(S(=O)(=O)N2CCOCC2)cc1	i	i	i	i	nt
O=c1c2ccccc2nc(/C=C/c2ccccc2)n1CCc1ccccc1	i	52	i	i	i
COc1ccc(/C=C2\CC3(OC(=O)c4ccc(F)cc4)CCCN2C3)cc1 (stereo unspecified)	i	nt	nt	i	nt
O=C(c1ccc(Cl)c(S(=O)(=O)N2CCCCCC2)c1)N1CCCC(C(F)(F)F)C1 (stereo unspecified)	i	i	i	i	nt
CCOC(=O)[C@]12CCCCC/C=C\1N(Cc1ccc(OC)cc1)C(=O)[C@H]2CC(=O)NCCCOC	i	nt	nt	i	nt
Cc1c(-c2nc(N)nc(Nc3ccc(F)cc3)n2)oc2ccccc12	i	33	i	i	i
CCOC(=O)N1CCN(C(=O)C[C@H]2C[C@@]3(C(=O)OC)C(=C[C@H](C4CCCC4)O[C@@H]3C)N(CCC3=CCCCC3)C2=O)CC1	i	nt	nt	i	nt
SMILES	DDE Tn6 FP inh	ARFGAP1 inhibitor	ASAP1 GAP inh	DDE Tn7 FP inh	ARFGAP1 inh conf	others
CCOc1ccccc1NC(=O)Cn1cnc2c(cnn2-c2ccc(C)c(C)c2)c1=O	i	i	i	i	nt
COC(=O)c1ccccc1N=Nc1c(N)n[nH]c1N	i	i	i	i	nt
Cc1cc(C(=O)OCC(=O)NC2CCS(=O)(=O)C2)c2ccccc2n1 (stereo unspecified)	i	i	i	i	nt
Nc1cc(Cl)nnc1Cl	i	25	i	i	i
O=C(NCc1ccc(F)c(F)c1)C1C2C=CC3(CN(Cc4ccccc4)C(=O)C13)O2 (stereo unspecified)	i	nt	nt	i	nt
O=C(Cc1cccs1)Nc1cccc(-c2nc3cc4ccccc4cc3[nH]2)c1	144	25	i	i	25	DDE Tn6 FP ctr=i;DDE Tn6 confirm=34
Clc1cccc(Nc2nc(-c3ccncc3)nc3ccccc23)c1	i	39	i	i	50
COc1ccc2oc(C(=O)OCC(=O)N3CC(C)CC(C)C3)c(C)c2c1 (stereo unspecified)	i	31	i	i	39
Cc1ccc(NC(=O)C(OC(=O)c2ccc(NC(N)=O)cc2)c2ccccc2)cc1Cl (stereo unspecified)	34	i	28	i	nt	ASAP1 GAP conf=i;DDE Tn6 FP ctr=i;DDE Tn6 confirm=i
O=C(Nc1ccc(N2CCCC2)cc1)c1cc2ccccc2o1	i	77	43	i	i	ASAP1 GAP conf=146
CC(C)CN1C(=O)[C@@]2(CC(=O)N(C)C2c2ccccc2)c2cc(-n3cc(CCc4ccccc4)nn3)ccc21 (stereo partly specified)	i	nt	nt	i	nt
O=c1c2ccccc2nc(/C=C/c2cccnc2)n1CCc1ccccc1	i	i	i	i	nt
COc1ccc(C(=O)N/N=C/c2cc(Br)ccc2O)cc1OC	i	33	i	i	50
Cc1ccc(S(=O)(=O)N2CCN(c3ncnc4scc(-c5ccccc5)c34)CC2)cc1	i	i	i	i	nt
CN1C(=O)c2ccc(NC(=O)c3c(C(=O)O)cccc3[N+](=O)[O-])cc2C1=O	i	26	i	i	i
CC(C(=O)Nc1nc(-c2ccc(F)c(F)c2)cs1)N1C(=O)C2CC=CCC2C1=O (stereo unspecified)	i	27	i	i	i
O=C(Cn1cncc1-c1ccc([N+](=O)[O-])cc1)Nc1cccc2ccccc12	i	41	28	i	46	ASAP1 GAP conf=37
Cc1ccc([N+](=O)[O-])cc1-c1ccc(/C=C(\C#N)c2[nH]nc(N)c2C#N)o1	i	45	41	i	58	ASAP1 GAP conf=56
Cc1ccc(/C=N/N(Cc2ccccc2)c2ccccc2)o1	i	33	i	i	i
CCOc1ccc(C(=O)Nc2cc(-c3nc4ccccc4[nH]3)ccc2C)cc1[N+](=O)[O-]	i	i	i	i	nt
COc1ccc(CNS(=O)(=O)CCNCc2ccccc2OC)cc1	i	52	i	i	i
CN(Cc1ccccc1)C(=O)OCc1cn(Cc2ccc(F)c(F)c2)nn1	i	nt	nt	i	nt
CCOC(=O)CN1Cc2cccc(C(=O)O)c2C1=O	i	25	i	i	i
Cc1cccc(Nc2ncccc2C(=O)NCc2cccs2)c1C	i	26	i	i	i
O=C1CC(c2ccc3c(c2)OCO3)N=C2N(Cc3ccc4c(c3)OCO4)C/C(=C/c3ccccc3)N12 (stereo unspecified)	i	nt	nt	i	nt
O=C(Nc1ccc(-c2nc3ccc(NC(=O)c4cccs4)cc3[nH]2)cc1)c1cccs1	i	73	37	i	124	ASAP1 GAP conf=74
